In the library only some 3.5% were active in any assay of this set; here they are far more common.
MrgX1 allo act – allosterically activates human MrgX1 receptor signaling. AID 588675. Q96LB2. 310,000 compounds, 0.63% hits. MrgX1-HEK293, Fluo-4 calcium flux, FDSS; stronger effect = higher value. B-score at 10 µM;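 active means plate-corrected calcium response at least 3 library SD above typical, normal starting fluorescence, not activating the receptor alone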;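 further: compound read alongside a low EC10 to EC30 dose of BAM8-22 agonist; peak minus trough fluorescence over baseline measured at the second addition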
Target sequence (Q96LB2 whole entry, looked up): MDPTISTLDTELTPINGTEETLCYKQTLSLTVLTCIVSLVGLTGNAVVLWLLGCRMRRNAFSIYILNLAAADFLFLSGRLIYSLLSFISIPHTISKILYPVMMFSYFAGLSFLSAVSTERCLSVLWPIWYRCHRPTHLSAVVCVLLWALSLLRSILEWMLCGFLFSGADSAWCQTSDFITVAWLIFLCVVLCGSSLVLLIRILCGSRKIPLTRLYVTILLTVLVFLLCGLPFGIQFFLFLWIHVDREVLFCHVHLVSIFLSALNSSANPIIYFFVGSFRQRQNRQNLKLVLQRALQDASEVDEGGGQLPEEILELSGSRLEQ
RGS4 pot – potentiators or activators of RGS4; HEK293 M3R/inducible RGS4, carbachol calcium flux Fluo4; stronger effect = lower value; B-score at 10 µM; 310,000 compounds, 0.92% hits; AID 463111;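 active means B-score of the integrated calcium signal more than 4 SD below the library mean, with starting fluorescence not abnormally high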;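 further: negative B-score means reduced calcium response which marks RGS4 activation or potentiation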
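System: HEK293 FlpIn-TREx cells, stable M3R, doxycycline-inducible RGS4. Timing: overnight RGS4 induction, 30 min dye load 37 °C, 20 min compound RT. Also added: carbachol, ECmax concentration. Measured by: Fluo4 fluorescence kinetic imaging of calcium. Evaluation: integrated calcium ratio converted to B score.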
MrgX1 antagonist – blocks BAM8-22 activation of human MrgX1 receptor; MRGX1-HEK293 calcium flux, Fluo-4, BAM8-22 antagonism; stronger effect = lower value; B-score at 10 µM; Q96LB2; AID 588676; 310,000 compounds, 1.3% hits;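 active means calcium-response B-score plate-corrected more than 3 library SD below zero, starting fluorescence within 5 deviations, no agonist response on first addition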;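 further: peak minus trough fluorescence over baseline after final BAM8-22 challenge near maximal dose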
RGS4 inh – human RGS4 inhibition. P49798. HEK293 M3R/RGS4 inducible, Fluo-4 calcium flux; stronger effect = higher value; triggered by carbachol at its EC20. B-score at 10 µM. 310,000 compounds, 0.45% hits;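 active means B-score, a plate-corrected calcium signal, over three deviations above library mean, with baseline fluorescence within five deviations of library mean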;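 further: RGS4 expression induced by doxycycline in cells with stable M3 receptor; B-score is computed from the integrated fluorescence ratio over baseline after carbachol; higher B-score means a larger calcium signal and so more RGS4 inhibition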
Target sequence (P49798 whole entry, looked up): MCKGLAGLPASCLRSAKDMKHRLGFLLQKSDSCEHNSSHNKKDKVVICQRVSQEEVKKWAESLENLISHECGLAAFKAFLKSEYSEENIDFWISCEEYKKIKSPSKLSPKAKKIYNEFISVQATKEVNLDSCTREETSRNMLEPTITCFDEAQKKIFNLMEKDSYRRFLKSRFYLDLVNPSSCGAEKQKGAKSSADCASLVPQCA
MrgX1 ag – agonists of human MrgX1 receptor | 310,000 compounds, 0.44% hits | AID 588627 | Q96LB2 | MrgX1-HEK293 cells, Fluo-4 calcium fluorescence, agonist mode; stronger effect = higher value | B-score at 10 µM;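 active means calcium response B-score plate-corrected fluorescence ratio at least 3 library SD, with starting fluorescence B-score inside 5 SD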
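System: HEK293 cells stably expressing human MrgX1 receptor; Dosing: test compound in the initial addition of three; Schedule: overnight plating, then 30 min 37 °C plus 30 min room-temperature dye loading; Detection: kinetic calcium dye fluorescence, Fluo-4 NW; Controls: per-plate positive and negative controls for Z′ factor.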
MrgX1 allo conf – human MrgX1 positive allosteric modulation, re-confirmation; shares compounds with MrgX1 allo act; MrgX1-HEK293, Fluo-4 calcium fluorescence, FDSS; activation (ratio percentage), % at 10 µM; 1,200 compounds, 13% hits;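 active means ratio at least 3 SD above the weak peptide control, stable starting fluorescence, no direct agonism earlier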;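 further: compound followed by low BAM8-22 agonist challenge near EC20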
HEK293 Ca flux – activity in parental HEK293 cells lacking MrgX1; shares compounds with MrgX1 antagonist; Fluo-4 calcium fluorescence, FDSS; fluorescence ratio F(max-min)/F0 at 10 µM; 4,000 compounds, 2% hits;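 active means duplicate-averaged calcium fluorescence ratio at least three times the standard deviation of buffer wells, a nonspecific response in parental cells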
HEK293 Ca counter – MrgX1 allosteric activator counter-screen hit in parental HEK293 cells; shares compounds with MrgX1 antagonist; parental HEK293 calcium flux, Fluo-4 fluorescence ratio; stronger effect = higher value; fluorescence ratio F(max-min)/F0 at 10 µM; 4,000 compounds, 0.4% hits; AID 624114;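 active means calcium fluorescence ratio, averaged over duplicates, at least 3 SD of the buffer-well ratio, meaning a nonspecific response in receptor-free cells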;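 further: untransfected parental HEK293 lacking MrgX1 used as counterscreen for MrgX1 allosteric activators; fluorescence change taken during the second addition on a kinetic imager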
HEK293 Ca cntr2 – activity in parental HEK293 cells lacking MrgX1 receptor. 4,000 compounds, 8.7% hits. Fluo-4 calcium fluorescence (FDSS); stronger effect = higher value. shares compounds with MrgX1 antagonist. fluorescence ratio F(max-min)/F0 at 10 µM;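 active means calcium fluorescence ratio at least three times the spread of buffer wells, meaning a non-specific response in parental cells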
Hits are given with their value; – = inactive; · = not tested or not shown.

SMILES	MrgX1 allo act	RGS4 pot	MrgX1 antagonist	RGS4 inh	MrgX1 ag	MrgX1 allo conf	HEK293 Ca flux	HEK293 Ca counter	HEK293 Ca cntr2
Cc1cc(OCC(=O)Nc2ccccc2N2CCCCC2)ccc1C(C)C	6.9	–	–	–	–	–	–	–	–
CCCCc1ccc(S(=O)(=O)Nc2ccc(C)c(NS(C)(=O)=O)c2)cc1	9.7	–	–	–	–	–	–	–	–
Cc1ccc2[nH]cc(C(=O)CCl)c2c1	7.39	–	–	–	–	–	–	–	–
Cc1sc2ncnc(N3CCC(C)CC3)c2c1C	17.7	–	–	–	–	4.3%	–	–	–
CN(CC(=O)Nc1cccc(F)c1)C(=O)c1cc2c(s1)CCCCC2	–	–	–	–	–	·	·	·	·
COc1ccc(C2=CC(c3ccc(F)cc3)n3nnnc3N2)cc1 (centres undefined)	7	–	–	–	–	–	–	–	–
CN(Cc1ccco1)C(=O)Cn1cc(S(=O)(=O)N2CCCC2)c(S(=O)(=O)N2CCCC2)c1	–	–	–	–	–	·	·	·	·
O=C1NC(O)(c2ccccc2)Oc2ccccc21 (centres undefined)	–	–	–	–	–	·	·	·	·
CC(=O)c1ccc(Sc2ccc(C(C)=O)cc2)cc1	–	–	–	–	–	·	·	·	·
O=C(NCc1cccnc1)NC1CCCN1S(=O)(=O)c1ccc(Cl)cc1 (centres undefined)	–	–	–	–	–	·	·	·	·
Cc1ccc(S(=O)(=O)N(C)C)cc1NC(=S)N1CCc2ccccc21	11.4	–	–	–	–	–	–	–	–
COc1ccc(OCC(=O)Nc2ccccc2N2CCN(C)CC2)cc1	–	–	–	–	–	·	·	·	·
Cc1cccc(NC(=O)C(CCC(N)=O)NC(=O)OCc2ccccc2)c1 (centres undefined)	–	–	–	–	–	·	·	·	·
Cc1cc(C)c2c(=O)n(CC(=O)Nc3ccc(Br)c(C)c3)sc2n1	7.05	–	–	–	–	–	–	–	–
CN(Cc1cccs1)C(=O)CCc1c[nH]c2ccccc12	–	–	–	–	–	·	·	·	·
Cc1ccccc1NS(=O)(=O)c1ccc(NC(=O)c2ccco2)cc1	11	–	–	–	–	–	–	–	–
C/C(=N\NC(=O)c1ccc(NS(=O)(=O)c2cccs2)cc1)c1ccncc1	–	–	–	–	–	·	·	·	·
CC1(C)CC(=O)c2sc(NC(=O)C3COc4ccccc4O3)nc2C1 (centres undefined)	9.44	–	–	–	–	–	–	–	–
CN(c1cccc(NC(=O)CN(c2ccc(Cl)c(Cl)c2)S(=O)(=O)c2ccccc2)c1)S(C)(=O)=O	–	–	–	–	–	·	·	·	·
CN1/C(=C/C2CC(=O)NC2=O)C(C)(C)c2ccccc21 (centres undefined)	7	·	–	·	–	–	–	–	–
CC(NC(=O)Nc1ccccc1O)(C(F)(F)F)C(F)(F)F	9.8	–	–	–	–	–	–	–	–
O=C1C=C(c2ccccc2)CC(c2ccc(F)cc2)C1 (centres undefined)	–	–	–	–	–	·	·	·	·
O=C(NC1CCCC1)C1CCCN(S(=O)(=O)c2cnc[nH]2)C1 (centres undefined)	–	–	–	–	–	·	·	·	·
COC(=O)C(NC(=O)c1ccccc1)=C1C=C(C)OC(C)=C1	–	–	–	–	–	·	·	·	·
CCCn1c(SCC(=O)Nc2cccc(C)n2)nnc1C(C)C	8.24	–	–	–	–	–	–	–	–
SMILES	MrgX1 allo act	RGS4 pot	MrgX1 antagonist	RGS4 inh	MrgX1 ag	MrgX1 allo conf	HEK293 Ca flux	HEK293 Ca counter	HEK293 Ca cntr2
O=C(N/N=C\c1c(O)ccc2ccccc12)c1ccc(S(=O)(=O)N2CCCCC2)cc1	20	–	–	–	–	–	0.42	–	65
CS(=O)(=O)N1N=C(c2cccs2)CC1c1ccc(F)cc1 (centres undefined)	21	–	–	–	–	–	–	–	–
Cc1ccc(NC2(C#N)C(=O)Nc3ccccc32)cc1C (centres undefined)	9	–	–	–	–	–	–	–	47
CCCCCCCNC1=CC(=O)CC(c2ccco2)C1 (centres undefined)	–	–	–	–	–	·	·	·	·
COc1ccc(-c2csc3ncnc(N4CCN(CCO)CC4)c23)cc1	–	–	–	–	–	·	·	·	·
COc1ccccc1-n1cc(-c2ccccc2)c2c(=S)nc[nH]c21	16	–	–	–	–	–	–	–	–
C=C(C)COc1ccc(-c2[nH]ncc2-c2ccc(Br)cc2)c(O)c1	19	–	–	–	–	10%	–	–	–
Cc1cccc(-n2ncc3c2CCCC3NC(=O)CCN2Cc3ccccc3C2=O)c1C (centres undefined)	–	–	–	–	–	·	·	·	·
Cc1ccc2c(CN(C)Cc3cccc(Cl)c3)cc(=O)oc2c1C	–	–	–	–	–	·	·	·	·
Cc1cccn2c(=O)c3cc(C(=O)NCc4ccco4)c(=N)n(CCc4ccccc4)c3nc12	–	·	–	·	–	·	·	·	·
CCOC(=O)c1cc2sccc2n1Cc1ccccc1	–	–	–	–	–	·	·	·	·
Cc1nn(-c2ccccc2)c2c1C(c1ccc(Cl)cc1)N(c1ccccc1)C(=O)N2 (centres undefined)	–	–	–	–	–	·	·	·	·
Cc1nn(C(=O)c2cccs2)c(N)c1-c1ccccc1	9.3	–	–	–	–	–	–	–	–
C/C(=C\C(=O)c1ccccc1)NCc1ccc(F)cc1	7.43	–	–	–	–	–	–	–	–
O=C(NN1C(=O)/C(=C/c2ccc(O)c([N+](=O)[O-])c2)SC1=S)c1ccccc1Cl	–	–	–	–	–	·	·	·	·
CN(C)CCCOc1ccc2c(c1)Sc1ccccc1CC2=O	8.5	–	–	–	–	–	–	–	–
O=C(Nc1ccc(F)cc1)C1C2CCC3C(CCC21)C3(Cl)Cl (centres undefined)	9.37	–	–	–	–	–	–	–	–
Cc1ccc(Nc2nc3ccccc3s2)c(C)c1	7	–	–	–	–	–	–	–	–
COc1ccc(C)cc1NC(=O)C1CCN(S(=O)(=O)c2ccc3c(c2)NC(=O)CO3)CC1	7.6	–	–	–	–	–	–	–	–
COc1ccccc1C(=O)Nc1ccc2c(c1)nc(CCNC(=O)c1ccco1)n2C	–	–	–	–	–	·	·	·	·
Cc1nnc(N(C(=O)c2cnccn2)c2ccccc2)s1	–	–	–	–	–	·	·	·	·
COc1ccc(N=C2NC(=O)CS2)c([N+](=O)[O-])c1	–	–	–	–	–	·	·	·	·
CCOc1cc(/C=C2/C(=N)N3C(=NC2=O)SN=C3S(=O)(=O)CC)ccc1OC(=O)c1ccco1	35	–	–	–	–	24%	–	–	–
CC(C)C(O)(c1ccccc1)C(CN1CCOCC1)c1ccccc1 (centres undefined)	8.4	–	–	–	–	–	–	–	–
